Published values collected from several papers.
Target: Protein kinase C delta type (PRKCD, Homo sapiens, UniProt Q05655)

Compound	effect on	method	concentration	remaining binding
COc1cnc(Nc2cccc(S(N)(=O)=O)c2)nc1N1CCN(c2ccccc2)CC1	binding	competition with immobilised ligand	1 µM	100%
Nc1ncc2c(n1)-c1c([nH]c3ccc(C#CC4CC4)cc13)CCCC2	binding	competition with immobilised ligand	1 µM	97%
N[C@H]1CCN(c2nccc(-c3cnn4ncccc34)n2)C1	binding	–	1 µM	100%
O=C1NC(c2ccccn2)Sc2ccccc21 (stereo not drawn)	cell-free assay	competition with immobilised ligand	1 µM	71%
O=C(c1ccc(Nc2ncc(Cl)c(-c3cc4ccccc4s3)n2)cc1)N1CCC(N2CCCC2)CC1	binding	competition with immobilised ligand	1 µM	32%
CN(C)c1nccc(-c2cnn3ncccc23)n1	binding	–	1 µM	100%
O=C(NCc1ncc(C(F)(F)F)cc1Cl)c1ccc2c(c1)C1(CCS(=O)(=O)CC1)[C@@H](C1CC1)N2S(=O)(=O)c1ccc(F)cc1	cell-free assay	competition with immobilised ligand	1 µM	100%
O=C(c1ccc(Nc2nccc(-c3cc4ccccc4s3)n2)cc1)N1CCC(N2CCCC2)CC1	binding	competition with immobilised ligand	1 µM	86%
C=CC(=O)N1CCC(C(=O)NCC(=O)N2CCN(c3nc(-c4cnc(N)nc4C(F)F)nc(N4CCOCC4)n3)CC2)CC1	binding	competition with immobilised ligand	1 µM	100%
CN(C)c1ncc(F)c(-c2cnn3ncccc23)n1	binding	–	1 µM	100%
O=C(Nc1cnc(Oc2ccc(F)cc2)nc1)N1CCc2ncccc2[C@@H]1c1ccc(F)cc1	cell-free assay	competition with immobilised ligand	1 µM	87%
O=C(c1ccc(Nc2ncc(Cl)c(-c3ccc(Cl)s3)n2)cc1)N1CCC(N2CCCC2)CC1	binding	competition with immobilised ligand	1 µM	48%
C[C@@H](c1ccc(-n2cnc3c(N)ncnc32)cc1)N1CCc2nn(C)c(Cc3ccccc3)c2C1=O	binding	competition with immobilised ligand	0.1 µM	100%
C[C@H]1CCN(c2nccc(-c3cnn4ncccc34)n2)C1	binding	–	1 µM	100%
O=C(Nc1c[nH]nc1C(=O)NC1CCNCC1)c1cc(F)cc(F)c1	binding	competition with immobilised ligand	1 µM	100%
C[C@H](c1ccnc(Nc2nc3ccc(-c4cc(N(C)C)ncn4)cc3[nH]2)c1)N1CCN(C(=O)CC(F)(F)F)CC1	cell-free assay	competition with immobilised ligand	0.1 µM	100%
F[C@@H]1CCN(c2nccc(-c3cnn4ncccc34)n2)C1	binding	–	1 µM	100%
CN1CCN(c2cnc3c(C4CCN(C(=O)c5ccc(OC(F)(F)F)cc5N)CC4)ncnc3c2)CC1	cell-free assay	competition with immobilised ligand	1 µM	100%
c1cncc(-c2cccc(Nc3nccc(NC4CCCCC4)n3)c2)c1	binding	competition with immobilised ligand	10 µM	45%
c1cnn2ncc(-c3ccnc(N4CCC45COC5)n3)c2c1	binding	–	1 µM	100%
CS(=O)(=O)N1CCCC(NC(=O)[C@H](CCC2CCCCC2)NC(=O)c2ccc(CNc3ncnc4c3nnn4-c3ccccc3)cc2)C1 (stereo partly drawn)	cell-free assay	competition with immobilised ligand	0.1 µM	80%
